Broadly, the inhibition is how much of the control response was suppressed. Usually pIC50 stands for the IC50 on a negative log10 scale, so that one unit is a factor of ten.

pIC50: −log10 of the molar value.

Among the data in ChEMBL document CHEMBL2176929, “Hepatoprotective iridoid glycosides from the roots of Rehmannia glutinosa” (J Nat Prod, 2012) are inhibition, viability and IC50 values, retold here.

Assay [1] is described as follows: Hepatoprotective activity in human HL7702 cells assessed as inhibition of D-galactosamine-induced cell damage at 10 uM preincubated for 1 hr prior to D-galactosamine challenge measured after 24 hrs by MTT assay relative to untreated control. Format: functional. The settings on record: L02. In outline: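 HL-7702 cells, 2 × 10^4 per well in RPMI 1640 with 10% FCS and penicillin/streptomycin, precultured 24 h at 37 °C in 5% CO2. Pretreated 1 h with samples (10 μM) or bicyclol (10 μM, positive control) in fresh medium, then given 25 mM D-galactosamine for 24 h. Medium removed, 0.5 mg/mL MTT for 4 h, formazan dissolved in DMSO, OD read at 492 nm. Inhibition (%) calculated by formula. Mean ± SD, n = 3 (normal/control n = 6).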
In general terms: Formazan colour is commonly taken as a measure of viable cells.

A further assay deals with L02. Nature of the assay: Hepatoprotective activity in D-galactosamine-treated human HL7702 cells assessed as survival rate at 10 uM preincubated for 1 hr prior to D-galactosamine challenge measured after 24 hrs by MTT assay relative to normal cell. Format: functional. To be noted: read-out: Survival. An outline of the steps: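 HL-7702 cells, 2 × 10^4 per well in RPMI 1640 with 10% fetal calf serum, penicillin and streptomycin, precultured 24 h at 37 °C, 5% CO2. Test samples added in fresh medium for 1 h, then 25 mM D-galactosamine for 24 h. MTT 0.5 mg/mL, 4 h; formazan dissolved in DMSO, OD at 492 nm. Bicyclol 10 μM positive control; means ± SD, n = 3.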

The subject of another assay is A2780. Description: Cytotoxicity against human A2780 cells after 4 days by MTT assay. To be noted: A2780, 96 h. It is filed as functional, cell-based.
The subject of another assay is A549. Nature of the assay: Cytotoxicity against human A549 cells after 4 days by MTT assay. It is filed as functional, cell-based. To be noted: A549, 96 h.
Another assay deals with BGC-823. Description: Cytotoxicity against human BGC823 cells after 4 days by MTT assay. Format: functional, cell-based. The settings on record: BGC-823, 96 h.
The test system of a further assay is Bel-7402. Description: Cytotoxicity against human Bel7402 cells after 4 days by MTT assay. It is filed as functional, cell-based. The settings on record: Bel-7402, 96 h.
In another assay the test system is HCT-8. Description: Cytotoxicity against human HCT8 cells after 4 days by MTT assay. It is filed as functional, cell-based. To be noted: HCT-8, 96 h.

Turning to `COC(=O)c1cc(OC)c2c(c1-c1c(CO)cc(OC)c3c1OCO3)OCO2` [BICYCLOL], the inhibition at 10 µM in assay [1] was 16.7%. Further, the viability at 10 µM in the assay with L02 was determined as 63.6%.
Turning to `C[C@]1(O)C[C@@H](OC(=O)/C=C/c2ccccc2)[C@@H]2C=CO[C@@H](O[C@@H]3O[C@H](CO)[C@@H](O)[C@H](O)[C@H]3O)[C@@H]21` [REHMAGLUTOSIDE A], the negative-log IC50 (pIC50) in the assay with A2780, in the assay on A549, in the assay on BGC-823, with Bel-7402 and with HCT-8 was below 5.00 throughout.
On to `COc1cc(C(=O)O[C@@H]2C[C@](C)(O)[C@H]3[C@H](O[C@@H]4O[C@H](CO)[C@@H](O)[C@H](O)[C@H]4O)OC=C[C@H]32)ccc1O[C@@H]1O[C@H](CO)[C@@H](O)[C@H](O)[C@H]1O` [REHMAGLUTOSIDE B], for which the negative logarithm of the IC50 (pIC50) with A2780, in the assay on A549, in the assay on BGC-823, in the assay on Bel-7402 and with HCT-8 was below 5.00 each time.
For the compound `COc1cc(C(=O)O[C@@H]2C[C@](C)(O)[C@H]3[C@H](O[C@@H]4O[C@H](CO)[C@@H](O)[C@H](O)[C@H]4O)OC=C[C@H]32)cc(OC)c1O[C@@H]1O[C@@H](C)[C@H](O)[C@@H](O)[C@H]1O` [REHMAGLUTOSIDE C], the pIC50 in the assay on A2780, with A549, in the assay on BGC-823, in the assay on Bel-7402 and with HCT-8 was below 5.00 in each case. In addition, the inhibition at 10 µM in assay [1] was 33.6%. In addition, the viability at 10 µM in the assay on L02 stood at 71%.
On to `C[C@]1(O)C[C@@H](OC(=O)CCc2cc(O)ccn2)[C@@H]2C=CO[C@@H](O[C@@H]3O[C@H](CO)[C@@H](O)[C@H](O)[C@H]3O)[C@@H]21` [REHMAGLUTOSIDE D], for which the pIC50 in the assay on A2780, in the assay with A549, with BGC-823, with Bel-7402 and in the assay with HCT-8 was below 5.00 in each case.
Turning to `COc1cc([C@@H]2Oc3c(O)cc(/C=C/C(=O)O[C@@H]4C[C@](C)(O)[C@H]5[C@H](O[C@@H]6O[C@H](CO)[C@@H](O)[C@H](O)[C@H]6O)OC=C[C@H]54)cc3[C@H]2CO)ccc1O` [REHMAGLUTOSIDE E], the negative logarithm of the IC50 (pIC50) in the assay with A2780, in the assay on A549, in the assay on BGC-823, in the assay with Bel-7402 and with HCT-8 was below 5.00 throughout.
With `CC(/C=C/[C@@]1(O)C(C)(C)CCC[C@@]1(C)O)=C\C(=O)O[C@@H]1C[C@](C)(O)[C@H]2[C@H](O[C@@H]3O[C@H](CO)[C@@H](O)[C@H](O)[C@H]3O)OC=C[C@H]21` [REHMAGLUTOSIDE F], the pIC50 in the assay on A2780, in the assay with A549, in the assay with BGC-823, with Bel-7402 and in the assay on HCT-8 was below 5.00 in each case.
Take `CC(/C=C/[C@@]1(O)C(C)(C)C[C@H](O)C[C@@]1(C)O)=C\C(=O)O[C@@H]1C[C@](C)(O)[C@H]2[C@H](O[C@@H]3O[C@H](CO)[C@@H](O)[C@H](O)[C@H]3O)OC=C[C@H]21` [REHMAGLUTOSIDE G]: the negative logarithm of the IC50 (pIC50) in the assay on A2780, in the assay with A549, in the assay on BGC-823, in the assay on Bel-7402 and with HCT-8 was below 5.00 in each case. Besides, the inhibition at 10 µM in assay [1] was found to be 38.7%. Further, the viability at 10 µM in the assay with L02 amounted to 73.2%.
On to `CC(/C=C/[C@@]1(O)C(C)(C)CC[C@@H](O)[C@@]1(C)O)=C\C(=O)O[C@@H]1C[C@](C)(O)[C@H]2[C@H](O[C@@H]3O[C@H](CO)[C@@H](O)[C@H](O)[C@H]3O)OC=C[C@H]21` [REHMAGLUTOSIDE H], for which the pIC50 with A2780, in the assay on A549, in the assay on BGC-823, with Bel-7402 and in the assay on HCT-8 was below 5.00 throughout.
As for `CC(/C=C/[C@@]1(O)C(C)(C)CCC[C@@]1(C)O[C@@H]1O[C@H](CO)[C@@H](O)[C@H](O)[C@H]1O)=C\C(=O)O[C@@H]1C[C@](C)(O)[C@H]2[C@H](O[C@@H]3O[C@H](CO)[C@@H](O)[C@H](O)[C@H]3O)OC=C[C@H]21` [REHMAGLUTOSIDE I], the pIC50 in the assay on A2780, with A549, with BGC-823, with Bel-7402 and in the assay with HCT-8 was below 5.00 throughout. Further, the inhibition at 10 µM in assay [1] worked out at 28.2%. Also, the viability at 10 µM in the assay on L02 was determined as 68.6%.
For `C[C@]1(O)C[C@@H](O)[C@@H]2C=CO[C@@H](O[C@@H]3O[C@H](CO[C@H]4C[C@H]5[C@@H]([C@@H](O[C@@H]6O[C@H](CO)[C@@H](O)[C@H](O)[C@H]6O)O4)[C@](C)(O)C[C@@H]5O)[C@@H](O)[C@H](O)[C@H]3O)[C@@H]21` [REHMAGLUTOSIDE J], the pIC50 in the assay with A2780, in the assay on A549, with BGC-823, in the assay with Bel-7402 and with HCT-8 was below 5.00 throughout. The inhibition at 10 µM in assay [1] was found to be 25.2%. Also, in the assay with L02, the viability at 10 µM is 67.3%.
Take `C[C@]1(O)C[C@@H](O)[C@@H]2C=CO[C@@H](O[C@@H]3O[C@H](CO[C@@H]4C[C@H]5[C@@H]([C@@H](O[C@@H]6O[C@H](CO)[C@@H](O)[C@H](O)[C@H]6O)O4)[C@](C)(O)C[C@@H]5O)[C@@H](O)[C@H](O)[C@H]3O)[C@@H]21` [REHMAGLUTOSIDE K]: the pIC50 in the assay with A2780, in the assay on A549, in the assay on BGC-823, in the assay with Bel-7402 and with HCT-8 was below 5.00 throughout. Moreover, the inhibition at 10 µM in assay [1] stood at 35.5%. Also, the viability at 10 µM in the assay with L02 is 71.8%.
